Assay results from paper PMC4145632 (ACS Chemical Biology, 2014).

Assays:
[1] = system: PA-1/E6 cells; experiment: Resazurin cell viability, PA-1/E6 cells; assay type: cell-based, human; conditions: PA-1/E6, 24 h
Method in brief: (§1)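 Cells plated on day 1; test compound in DMSO, or DMSO, added on day 2. Puromycin as control. Flavonoid compounds and puromycin incubated 24 h. Resazurin then added to 5 μM final for 1 h; resorufin fluorescence read at 590 nm as a surrogate for viability. Cells: HCT116, parental PA-1 (human ovarian teratocarcinoma) or PA-1 stably transfected with HPV16 E6.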

[2] = Resazurin cell viability, PA-1/E6 cells; assay type: cell-based, human; conditions: human, PA-1/E6 cells (PA-1 cells stably transfected with E6)
Method in brief: as §1

[3] = system: SiHa (HPV16 integrated); experiment: p53 level Western blot in SiHa cells; assay type: cell-based, human; conditions: 48 h, compound 1–10 μM
Method in brief: (§2)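 Cells plated, then dosed next day with increasing concentrations of test compound in DMSO, or DMSO control, for 48 h. HCT116 (colon, wild-type p53) got the same concentrations as SiHa/HeLa. Cells washed twice, lysed in RIPA buffer with protease inhibitors, and protein normalised by BCA. Lysates run on SDS-PAGE, transferred to PVDF and probed with anti-p53 antibody.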

[4] = system: PA-1/E6 cells; experiment: p53 level Western blot in PA-1/E6 cells; assay type: cell-based, human; conditions: PA-1/E6, Western blot of remaining cells after treatment
Method in brief: (§3)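 PA-1 and PA-1/HPV16 E6 cells treated with test compound at the same concentrations used for the resazurin viability test. Remaining cells washed, lysed in RIPA buffer with protease inhibitors and protein normalised by BCA. Lysates resolved by SDS-PAGE, transferred to PVDF and immunoblotted for p53.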

[5] = molecular target: E6–E6AP interaction (Human papillomavirus type 16, UniProt P03126); experiment: ELISA-based E6–E6AP association assay; assay type: binding, HPV16; conditions: E6M-GST / MBP-E6AP association
Sequence of E6–E6AP interaction (P03126 whole entry): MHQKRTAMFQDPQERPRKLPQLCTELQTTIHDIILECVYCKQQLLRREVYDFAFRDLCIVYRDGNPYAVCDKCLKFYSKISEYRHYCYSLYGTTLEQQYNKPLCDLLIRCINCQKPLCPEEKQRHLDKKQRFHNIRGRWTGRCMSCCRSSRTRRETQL
Sequence of E6–E6AP interaction (Q05086 363-440, further chain): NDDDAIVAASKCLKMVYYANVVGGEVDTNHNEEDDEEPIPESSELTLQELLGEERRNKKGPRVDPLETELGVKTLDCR

[6] = system: PA-1 cells; experiment: p53 level Western blot in PA-1 cells; assay type: cell-based, human; conditions: PA-1, Western blot of remaining cells after treatment
Method in brief: as §3

[7] = system: HCT116 cells; experiment: p53 level Western blot in HCT116 cells; assay type: cell-based, human
Method in brief: as §2

[8] = system: HCT116 cells; experiment: MTS cytotoxicity assay in HCT116 cells; assay type: cell-based, human; conditions: HCT116, 48 h, all concentrations tested 1.6–25 μM
[9] = system: E6M; experiment: Fluorescent E6 thermal stability assay; assay type: binding, HPV16; conditions: E6M melting curve 20-80 °C, 4 µM E6M, 10 µM compound
Method in brief: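 Full-length untagged E6M: bacterially expressed 6xHis-SUMO fusion, SUMO-protease cleaved, SUMO removed on Ni-NTA. E6M mixed in buffer with SYPRO orange and test compound in DMSO, or DMSO control. Controls: protein only, compound only. Heated 20–80 °C in a real-time PCR instrument; fluorescence at 580 nm (dye bound to protein) read against temperature. Run in replicate.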

[10] = system: HeLa (HPV18 integrated); experiment: p53 level Western blot in HeLa cells; assay type: cell-based, human; conditions: 48 h, compound 1–10 μM
Method in brief: as §2

[11] = system: SiHa cells; experiment: Cell proliferation in SiHa cells; assay type: cell-based, human; conditions: data not shown
[12] = system: HeLa cells; experiment: Cell proliferation in HeLa cells; assay type: cell-based, human; conditions: data not shown
[13] = system: HCT116 cells; experiment: Resazurin cell viability, HCT116 cells; assay type: cell-based, human; conditions: HCT116, 24 h
Method in brief: as §1

[14] = system: PA-1 parental cells; experiment: Resazurin cell viability, PA-1 parental cells; assay type: cell-based, human; conditions: 24 h
Method in brief: as §1

[15] = system: HPV-positive cell lines; conditions: cited from earlier work
[16] = system: HPV-positive cell lines; conditions: HPV-positive cell lines ref 33; cited from earlier work
[17] = HCT116, same concentrations as viability test (Figure 6B)

| SMILES | Cell viability (resazurin) [1] | viability at 24 h [2] [%] | p53 levels [4] | ELISA IC50 (stated in words) [5] | p53 levels [6] | p53 levels [7, 17] | Inhibition of cell proliferation [11] | Inhibition of cell proliferation [12] | also measured |
| --- | --- | --- | --- | --- | --- | --- | --- | --- | --- |
| O=c1c(O)c(-c2ccc(O)c(O)c2)oc2c(O)c(O)cc(O)c12 [Gossypetin] | sensitive | > 50 | concentration dependent increase | sub-micromolar | unchanged | unchanged | did not observe an inhibition of cell proliferation | did not observe an inhibition of cell proliferation | p53 levels [3]: significant increase in p53 levels; Toxicity (MTS) [8]: not toxic; Thermal Stability [9]: stabilizes E6M; p53 levels [10]: significant increase in p53 levels |
| COc1ccc(C[C@H](N)C(=O)N[C@H]2[C@@H](O)[C@H](n3cnc4c(N(C)C)ncnc43)O[C@@H]2CO)cc1 [Puromycin, reference compound] | equally cytotoxic |  |  |  |  |  |  |  | Cell viability (resazurin) [13]: equally cytotoxic; Cell viability (resazurin) [14]: equally cytotoxic |
| O=c1cc(-c2ccccc2)oc2cc(O)c(O)c(O)c12 [baicalein] | sensitive | > 50 | concentration dependent increase | sub-micromolar | unchanged | unchanged | did not observe an inhibition of cell proliferation | did not observe an inhibition of cell proliferation |  |
| CC[n+]1c(-c2ccccc2)c2cc(N)ccc2c2ccc(N)cc21 [ethidium bromide, Ethidium bromide, reference compound] |  |  |  |  |  |  |  |  | p53 levels ([7]; HCT116 (HPV-negative, wild-type p53), 48 h, Western blot): effectively stabilized p53 |
| O=c1cc(-c2ccc(O)c(O)c2)oc2cc(O)cc(O)c12 [luteolin] |  |  |  |  |  |  |  |  | Viability of HPV-positive cell lines [15]: decreased viability; p53 and p21Cip1/Waf1 protein [16]: increase in p53 and p21^Cip1/Waf1 protein |
